Each molecule was assayed on Rattus norvegicus (assay: Decrease in blood pressure at 5 mg/kg in rat).
Format: functional
Outline: (§1)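 Male Sprague-Dawley rats (250–385 g), pentobarbital-anesthetized (50 mg/kg ip); right femoral artery cannulated for arterial pressure via transducer, left femoral vein for iv dosing. Each injection flushed with 0.3 mL saline, preceded by equal-volume saline control; 5-min intervals or until pressure returned to baseline. Fall in mean arterial pressure expressed relative to theophylline 2.5 mg/kg control in same animal; n determinations given.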

Structure (SMILES)	Blood pressure
Cn1c(=O)c2nc[nH]c2n(C)c1=O.O [THEOPHYLLINE]	31.6 mmHg

The molecules below were run on Rattus norvegicus (assay: Decrease in arterial blood pressure in anesthetized rats at 10 mg/kg intravenous femoral injection).
Format: functional, Artery
Parameters: unit not given here

Structure (SMILES)	Mean arterial blood pressure
CC[N+]1=C2SC=NN2C(=O)C(C)C1=O (configuration not stated)	1.6
CCC1C(=O)N2N=CSC2=[N+](CC)C1=O (configuration not stated)	1.6
CCC1C(=O)N(CC)c2sc(C)n[n+]2C1=O (configuration not stated)	0.6
CCN1C(=O)C(C)C(=O)[n+]2nc(C)sc21 (configuration not stated)	0.4
CCCCN1C(=O)CC(=O)[n+]2ccsc21	1.2
CCC1C(=O)N(CC)c2scc[n+]2C1=O (configuration not stated)	0.8

The molecules below were run against Heart phosphodiesterase (Bos taurus) (UniProt Q01061+P14100+E1BN64) (assay: Inhibition of bovine heart cAMP-phosphodiesterase relative to theophylline (Insoluble)).
Format: protein assay
Outline: (§2)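 Bovine heart PDE (Klee method) with 1 μM [3H]cAMP. […] Compounds needing ethanol (2.5% final) are compared with a theophylline control run with ethanol; the others with one run without ethanol. Potency is expressed relative to that theophylline control.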

Structure (SMILES)	Relative potency
CCN1C(=O)C(Cc2ccc(OC)cc2)C(=O)[n+]2ncsc21 (configuration not stated)	Insoluble

These molecules were tested against T1, Heart phosphodiesterase (Bos taurus, UniProt Q01061+P14100+E1BN64) (assay: Inhibition of bovine heart cAMP-phosphodiesterase with ethanol).
Format: protein assay
Outline: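 Bovine heart PDE, Klee method with 1 μM [3H]cAMP as substrate. Compounds were predissolved in 95% EtOH, giving 2.5% ethanol final, then diluted in buffer. A theophylline control was run with ethanol present. […] I50 was taken where V0/V = 2 from a V0/V vs concentration plot. Each value averages two consecutive runs, done in duplicate or triplicate.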

Structure (SMILES)	I50
Cn1c(=O)c2nc[nH]c2n(C)c1=O.O [THEOPHYLLINE]	412 µM

The molecules below were run on Rattus norvegicus (assay: Decrease in arterial blood pressure in anesthetized rats at 60 mg/kg intravenous femoral injection).
Format: functional, Artery

Structure (SMILES)	Mean arterial blood pressure
CCC1C(=O)N(CC)c2sc(C)n[n+]2C1=O (configuration not stated)	1.9

What follows are molecules tested on Rattus norvegicus (assay: Decrease in blood pressure at 15 mg/kg in rat).
Format: functional
Outline: as §1

Structure (SMILES)	Blood pressure
Cn1c(=O)c2nc[nH]c2n(C)c1=O.O [THEOPHYLLINE]	31.9 mmHg

The molecules below were run on Rattus norvegicus (assay: Decrease in arterial blood pressure in anesthetized rats at 5 mg/kg intravenous femoral injection).
Format: functional, Artery
Parameters: unit not given here

Structure (SMILES)	Mean arterial blood pressure
Cn1c(=O)c2nc[nH]c2n(C)c1=O.O [THEOPHYLLINE]	2.34
CC[N+]1=C2SC=NN2C(=O)C(C)C1=O (configuration not stated)	2.2
CCC1C(=O)N2N=CSC2=[N+](CC)C1=O (configuration not stated)	0.6
CCC1C(=O)N(CC)c2sc(C)n[n+]2C1=O (configuration not stated)	0.3
CCN1C(=O)C(C)C(=O)[n+]2nc(C)sc21 (configuration not stated)	0.3
CCCCN1C(=O)CC(=O)[n+]2ccsc21	0.6
CCC1C(=O)N(CC)c2scc[n+]2C1=O (configuration not stated)	0.6

Species: Bos taurus
Test: Compound was evaluated for potency against c-AMP phosphodiesterase relative to theophylline
Outline: as §2

Structure (SMILES)	Relative potency
Cn1c(=O)c2[nH]cnc2n(C)c1=O	1
CC(C)Cn1c(=O)n(C)c(=O)c2nc[nH]c21 [ISOBUTYLMETHYLXANTHINE]	28.9
CCN1C(=O)C(C(C)C)C(=O)[n+]2ncsc21 (configuration not stated)	1.6
CCN1C(=O)C(CC(C)C)C(=O)[n+]2ncsc21 (configuration not stated)	2.7
CCN1C(=O)C(c2ccccc2)C(=O)[n+]2ncsc21 (configuration not stated)	17.2
CC[N+]1=C2SC=NN2C(=O)CC1=O	0.5
CCc1n[n+]2c(s1)N(CC)C(=O)C(CC)C2=O (configuration not stated)	0.1
CCC1C(=O)N2C=CSC2=[N+](CC2CC2)C1=O (configuration not stated)	0.7
CCN1C(=O)C(Cc2ccc(Cl)cc2)C(=O)[n+]2ncsc21 (configuration not stated)	42.9
CCC1C(=O)N(CC2CC2)c2scc(-c3ccccc3)[n+]2C1=O (configuration not stated)	1.5
CC1C(=O)N(Cc2cccc(Cl)c2)c2scc(-c3ccccc3)[n+]2C1=O (configuration not stated)	2.7
CC[N+]1=C2SC=NN2C(=O)C(Cc2ccccc2)C1=O (configuration not stated)	7.9
CCc1n[n+]2c(s1)N(CC)C(=O)C(C)C2=O (configuration not stated)	0.1
CC[N+]1=C2SC=NN2C(=O)C(C)C1=O (configuration not stated)	0.4
CCC1C(=O)N2N=CSC2=[N+](CC)C1=O (configuration not stated)	0.7
CCCC1C(=O)N(CC)c2scn[n+]2C1=O (configuration not stated)	1.6
CCC1C(=O)N(CC)c2sc(C)n[n+]2C1=O (configuration not stated)	0.2
CCC(C)C1C(=O)N(CC)c2scn[n+]2C1=O (configuration not stated)	1.8
CCCCCC1C(=O)N(CC)c2scn[n+]2C1=O (configuration not stated)	2.6
CCN1C(=O)C(C)C(=O)[n+]2nc(C)sc21 (configuration not stated)	0.1
O=C1CC(=O)[n+]2ccsc2N1Cc1cccc(Cl)c1	1.3
CCC1C(=O)N(CC)c2scc[n+]2C1=O (configuration not stated)	0.3
CCC1C(=O)N(CC)c2scc(C)[n+]2C1=O (configuration not stated)	0.7

The molecules below were run against T1, Heart phosphodiesterase (assay: Inhibition of bovine heart cAMP-phosphodiesterase (Insoluble)).
Format: protein assay
Outline: (§3)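 Bovine heart phosphodiesterase (Klee method) with 1 μM [3H]cAMP as substrate. Poorly soluble compounds were dissolved in 95% EtOH, 2.5% final, then diluted with buffer. […] I50 is the concentration where V0/V = 2, read from a V0/V vs. concentration plot. Each value averages two consecutive runs, in duplicate or triplicate.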

Structure (SMILES)	I50
CCN1C(=O)C(Cc2ccc(OC)cc2)C(=O)[n+]2ncsc21 (configuration not stated)	Insoluble

The molecules below were run against T1, Heart phosphodiesterase (assay: In vitro inhibition of bovine heart phosphodiesterase (PDE I)).
Format: protein assay
Outline: as §3

Structure (SMILES)	I50
CC(C)Cn1c(=O)n(C)c(=O)c2nc[nH]c21 [ISOBUTYLMETHYLXANTHINE]	9.9 µM
CCN1C(=O)C(C(C)C)C(=O)[n+]2ncsc21 (configuration not stated)	254 µM
CCN1C(=O)C(CC(C)C)C(=O)[n+]2ncsc21 (configuration not stated)	154 µM
CCN1C(=O)C(c2ccccc2)C(=O)[n+]2ncsc21 (configuration not stated)	24 µM
CC[N+]1=C2SC=NN2C(=O)CC1=O	774 µM
CCc1n[n+]2c(s1)N(CC)C(=O)C(CC)C2=O (configuration not stated)	1980 µM
CCC1C(=O)N2C=CSC2=[N+](CC2CC2)C1=O (configuration not stated)	396 µM
CCN1C(=O)C(Cc2ccc(Cl)cc2)C(=O)[n+]2ncsc21 (configuration not stated)	9.6 µM
CCC1C(=O)N(CC2CC2)c2scc(-c3ccccc3)[n+]2C1=O (configuration not stated)	287 µM
CC1C(=O)N(Cc2cccc(Cl)c2)c2scc(-c3ccccc3)[n+]2C1=O (configuration not stated)	152 µM
CC[N+]1=C2SC=NN2C(=O)C(Cc2ccccc2)C1=O (configuration not stated)	52 µM
CCc1n[n+]2c(s1)N(CC)C(=O)C(C)C2=O (configuration not stated)	2411 µM
CC[N+]1=C2SC=NN2C(=O)C(C)C1=O (configuration not stated)	1160 µM
CCC1C(=O)N2N=CSC2=[N+](CC)C1=O (configuration not stated)	550 µM
CCCC1C(=O)N(CC)c2scn[n+]2C1=O (configuration not stated)	252 µM
CCC1C(=O)N(CC)c2sc(C)n[n+]2C1=O (configuration not stated)	1689 µM
CCC(C)C1C(=O)N(CC)c2scn[n+]2C1=O (configuration not stated)	233 µM
CCCCCC1C(=O)N(CC)c2scn[n+]2C1=O (configuration not stated)	156 µM
CCN1C(=O)C(C)C(=O)[n+]2nc(C)sc21 (configuration not stated)	2453 µM
O=C1CC(=O)[n+]2ccsc2N1Cc1cccc(Cl)c1	308 µM
CCC1C(=O)N(CC)c2scc[n+]2C1=O (configuration not stated)	858 µM
CCC1C(=O)N(CC)c2scc(C)[n+]2C1=O (configuration not stated)	412 µM

These molecules were tested on Rattus norvegicus (assay: Decrease in arterial blood pressure in anesthetized rats at 30 mg/kg intravenous femoral injection).
Format: functional, Artery

Structure (SMILES)	Mean arterial blood pressure
CC[N+]1=C2SC=NN2C(=O)C(C)C1=O (configuration not stated)	7.5
CCC1C(=O)N(CC)c2sc(C)n[n+]2C1=O (configuration not stated)	1.2
CCCCN1C(=O)CC(=O)[n+]2ccsc21	2.9

What follows are molecules tested on Rattus norvegicus (assay: Decrease in arterial blood pressure in anesthetized rats at 15 mg/kg after intravenous femoral injection).
Format: functional, Artery
Parameters: unit not given here

Structure (SMILES)	Mean arterial blood pressure
Cn1c(=O)c2nc[nH]c2n(C)c1=O.O [THEOPHYLLINE]	2.36
CC[N+]1=C2SC=NN2C(=O)C(C)C1=O (configuration not stated)	1.2
CCC1C(=O)N2N=CSC2=[N+](CC)C1=O (configuration not stated)	0.7
CCC1C(=O)N(CC)c2sc(C)n[n+]2C1=O (configuration not stated)	0.3
CCN1C(=O)C(C)C(=O)[n+]2nc(C)sc21 (configuration not stated)	0.5
CCCCN1C(=O)CC(=O)[n+]2ccsc21	1.2
CCC1C(=O)N(CC)c2scc[n+]2C1=O (configuration not stated)	1.2

These molecules were tested on Rattus norvegicus (assay: Decrease in arterial blood pressure in anesthetized rats at 2.5 mg/kg intravenous femoral injection).
Format: functional, Artery
Parameters: unit not given here

Structure (SMILES)	Mean arterial blood pressure
Cn1c(=O)c2nc[nH]c2n(C)c1=O.O [THEOPHYLLINE]	1
CC[N+]1=C2SC=NN2C(=O)C(C)C1=O (configuration not stated)	0.9
CCC1C(=O)N2N=CSC2=[N+](CC)C1=O (configuration not stated)	0.4
CCC1C(=O)N(CC)c2sc(C)n[n+]2C1=O (configuration not stated)	0
CCN1C(=O)C(C)C(=O)[n+]2nc(C)sc21 (configuration not stated)	0.2
CCCCN1C(=O)CC(=O)[n+]2ccsc21	0.9
CCC1C(=O)N(CC)c2scc[n+]2C1=O (configuration not stated)	0.3

What follows are molecules tested on Rattus norvegicus (assay: Decrease in blood pressure at 2.5 mg/kg in rat).
Format: functional
Outline: as §1

Structure (SMILES)	Blood pressure
Cn1c(=O)c2nc[nH]c2n(C)c1=O.O [THEOPHYLLINE]	13.5 mmHg
